Assay results as given in ChEMBL document CHEMBL3044653, “Synthesis and herbicidal activity of 2-(substituted phenoxyacetoxy)alkyl-5,5-dimethyl-1,3,2-dioxaphosphinan-2-one” (J Agric Food Chem, 2012).

What was measured:
Ammannia baccifera [1] = assay: Post-emergence herbicidal activity against Ammannia baccifera assessed as inhibition at 150 g/hectare by green house assay; assay type: functional
Brassica oleracea [2] = assay: Post-emergence herbicidal activity against Brassica oleracea assessed as inhibition at 75 g/hectare by green house assay; assay type: functional
Amaranthus retroflexus [3] = assay: Post-emergence herbicidal activity against Amaranthus retroflexus assessed as inhibition at 150 g/hectare by green house assay; assay type: functional
Brassica juncea [4] = assay: Post-emergence herbicidal activity against Brassica juncea assessed as inhibition at 150 g/hectare by green house assay; assay type: functional
[5] = tested on: Brassica rapa subsp. oleifera; assay: Post-emergence herbicidal activity against Brassica rapa subsp. oleifera assessed as inhibition at 150 g/hectare by green house assay; assay type: functional
Pontederia vaginalis [6] = assay: Post-emergence herbicidal activity against Monochoria vaginalis assessed as inhibition at 150 g/hectare by green house assay; assay type: functional
Ipomoea nil [7] = assay: Post-emergence herbicidal activity against Ipomoea nil (Japanese morning glory) assessed as inhibition at 75 g/hectare by green house assay; assay type: functional
Radish [8] = assay: Post-emergence herbicidal activity against Raphanus sativus (radish) assessed as inhibition at 150 g/hectare by green house assay; assay type: functional
Brassica oleracea [9] = assay: Post-emergence herbicidal activity against Brassica oleracea assessed as inhibition at 150 g/hectare by green house assay; assay type: functional
[10] = tested on: Brassica rapa subsp. chinensis; assay: Post-emergence herbicidal activity against Brassica rapa subsp. chinensis assessed as inhibition at 150 g/hectare by green house assay; assay type: functional
Ipomoea nil [11] = assay: Post-emergence herbicidal activity against Ipomoea nil (Japanese morning glory) assessed as inhibition at 150 g/hectare by green house assay; assay type: functional
Pontederia vaginalis [12] = assay: Post-emergence herbicidal activity against Monochoria vaginalis assessed as inhibition at 75 g/hectare by green house assay; assay type: functional
[13] = tested on: Brassica rapa subsp. oleifera; assay: Post-emergence herbicidal activity against Brassica rapa subsp. oleifera assessed as inhibition at 75 g/hectare by green house assay; assay type: functional
Amaranthus retroflexus [14] = assay: Post-emergence herbicidal activity against Amaranthus retroflexus assessed as inhibition at 75 g/hectare by green house assay; assay type: functional
[15] = tested on: Brassica rapa subsp. chinensis; assay: Post-emergence herbicidal activity against Brassica rapa subsp. chinensis assessed as inhibition at 75 g/hectare by green house assay; assay type: functional
Ammannia baccifera [16] = assay: Post-emergence herbicidal activity against Ammannia baccifera assessed as inhibition at 75 g/hectare by green house assay; assay type: functional
Radish [17] = assay: Post-emergence herbicidal activity against Raphanus sativus (radish) assessed as inhibition at 75 g/hectare by green house assay; assay type: functional
Chenopodium album [18] = assay: Post-emergence herbicidal activity against Chenopodium album assessed as inhibition at 75 g/hectare by green house assay; assay type: functional
Brassica juncea [19] = assay: Post-emergence herbicidal activity against Brassica juncea assessed as inhibition at 75 g/hectare by green house assay; assay type: functional
Chenopodium album [20] = assay: Post-emergence herbicidal activity against Chenopodium album assessed as inhibition at 150 g/hectare by green house assay; assay type: functional
Setaria viridis [21] = assay: Post-emergence herbicidal activity against Setaria viridis (green foxtail) assessed as inhibition at 37.5 g/hectare treated at one-leaf stage by green house assay; assay type: functional
Outline: (§1)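 Monocot weeds were sprayed postemergence in the greenhouse at the one-leaf stage with diluted formulation solutions. Primary dose was 150 g ai/ha, with follow-up doses of 75 and 37.5 g ai/ha for selected compounds. Activity is scored as percent herbicidal damage compared with an untreated control.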

Echinochloa crus-galli [22] = assay: Post-emergence herbicidal activity against Echinochloa crus-galli (barnyard grass) assessed as inhibition at 75 g/hectare treated at one-leaf stage by green house assay; assay type: functional; outline: as §1
Oryza sativa = assay: Toxicity in Oryza sativa (rice) plant assessed as inhibition at 150 g/hectare; assay type: organism-based; settings: in vivo
Outline: (§2)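 For crop selectivity, conventional crop varieties were planted in 12 cm diameter plots and given a postemergence treatment at 150 g ai/ha. Injury was scored as percent inhibition, with 0–10% classed as safe to the crop.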

Brassica juncea [23] = assay: Post-emergence herbicidal activity against Brassica juncea assessed as inhibition at 37.5 g/hectare treated at two-leaf stage by green house assay; assay type: functional
Outline: (§3)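 Greenhouse postemergence spray of diluted formulation solutions onto broadleaf weeds at the two-leaf stage. Primary screen at 150 g ai/ha, with selected compounds retested at 75 and 37.5 g ai/ha. Abutilon was tested at 150 g ai/ha only. Read-out is percent herbicidal damage relative to an untreated control.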

Eclipta prostrata [24] = assay: Post-emergence herbicidal activity against Eclipta prostrata assessed as inhibition at 75 g/hectare treated at two-leaf stage by green house assay; assay type: functional; outline: as §3
Setaria viridis [25] = assay: Post-emergence herbicidal activity against Setaria viridis (green foxtail) assessed as inhibition at 75 g/hectare treated at one-leaf stage by green house assay; assay type: functional; outline: as §1
Amaranthus retroflexus [26] = assay: Post-emergence herbicidal activity against Amaranthus retroflexus assessed as inhibition at 75 g/hectare treated at two-leaf stage by green house assay; assay type: functional; outline: as §3
Echinochloa crus-galli [27] = assay: Post-emergence herbicidal activity against Echinochloa crus-galli (barnyard grass) assessed as inhibition at 37.5 g/hectare treated at one-leaf stage by green house assay; assay type: functional; outline: as §1
Echinochloa crus-galli [28] = assay: Post-emergence herbicidal activity against Echinochloa crus-galli (barnyard grass) assessed as inhibition at 150 g/hectare treated at one-leaf stage by green house assay; assay type: functional; outline: as §1
Zea mays = assay: Toxicity in Zea mays (maize) plant assessed as inhibition at 150 g/hectare; assay type: organism-based; settings: in vivo; outline: as §2
Brassica juncea [29] = assay: Post-emergence herbicidal activity against Brassica juncea assessed as inhibition at 150 g/hectare treated at two-leaf stage by green house assay; assay type: functional; outline: as §3
Eclipta prostrata [30] = assay: Post-emergence herbicidal activity against Eclipta prostrata assessed as inhibition at 37.5 g/hectare treated at two-leaf stage by green house assay; assay type: functional; outline: as §3
Brassica juncea [31] = assay: Post-emergence herbicidal activity against Brassica juncea assessed as inhibition at 75 g/hectare treated at two-leaf stage by green house assay; assay type: functional; outline: as §3
Brassica napus = assay: Toxicity in Brassica napus (oilseed rape) assessed as inhibition at 150 g/hectare; assay type: functional; outline: as §2
Abutilon theophrasti = assay: Post-emergence herbicidal activity against Abutilon theophrasti (velvetleaf) assessed as inhibition at 150 g/hectare treated at two-leaf stage by green house assay; assay type: functional; outline: as §3
Digitaria sanguinalis [32] = assay: Post-emergence herbicidal activity against Digitaria sanguinalis (hairy crabgrass) assessed as inhibition at 150 g/hectare treated at one-leaf stage by green house assay; assay type: functional; outline: as §1
Setaria viridis [33] = assay: Post-emergence herbicidal activity against Setaria viridis (green foxtail) assessed as inhibition at 150 g/hectare treated at one-leaf stage by green house assay; assay type: functional; outline: as §1
Glycine max = assay: Toxicity in Glycine max (soybean) plant assessed as inhibition at 150 g/hectare; assay type: organism-based; settings: in vivo; outline: as §2
Amaranthus retroflexus [34] = assay: Post-emergence herbicidal activity against Amaranthus retroflexus assessed as inhibition at 150 g/hectare treated at two-leaf stage by green house assay; assay type: functional; outline: as §3
Digitaria sanguinalis [35] = assay: Post-emergence herbicidal activity against Digitaria sanguinalis (hairy crabgrass) assessed as inhibition at 75 g/hectare treated at one-leaf stage by green house assay; assay type: functional; outline: as §1
Digitaria sanguinalis [36] = assay: Post-emergence herbicidal activity against Digitaria sanguinalis (hairy crabgrass) assessed as inhibition at 37.5 g/hectare treated at one-leaf stage by green house assay; assay type: functional; outline: as §1
Amaranthus retroflexus [37] = assay: Post-emergence herbicidal activity against Amaranthus retroflexus assessed as inhibition at 37.5 g/hectare treated at two-leaf stage by green house assay; assay type: functional; outline: as §3
Gossypium hirsutum = assay: Toxicity in Gossypium hirsutum (cotton) plant assessed as inhibition at 150 g/hectare; assay type: organism-based; settings: in vivo; outline: as §2
Triticum aestivum = assay: Toxicity in Triticum aestivum (wheat) plant assessed as inhibition at 150 g/hectare; assay type: organism-based; settings: in vivo; outline: as §2
Eclipta prostrata [38] = assay: Post-emergence herbicidal activity against Eclipta prostrata assessed as inhibition at 150 g/hectare treated at two-leaf stage by green house assay; assay type: functional; outline: as §3

Structure (SMILES): O=C(O)CNCP(=O)(O)O [GLYPHOSATE]
- inhibition at 150 g/ha (Ammannia baccifera [1]): 100%
- inhibition at 75 g/ha (Brassica oleracea [2]): 70%
- inhibition at 150 g/ha (Amaranthus retroflexus [3]): 90%
- inhibition at 150 g/ha (Brassica juncea [4]): 80%
- inhibition at 150 g/ha [5]: 100%
- inhibition at 150 g/ha (Pontederia vaginalis [6]): 100%
- inhibition at 75 g/ha (Ipomoea nil [7]): 60%
- inhibition at 150 g/ha (Radish [8]): 65%
- inhibition at 150 g/ha (Brassica oleracea [9]): 80%
- inhibition at 150 g/ha [10]: 80%
- inhibition at 150 g/ha (Ipomoea nil [11]): 60%
- inhibition at 75 g/ha (Pontederia vaginalis [12]): 100%
- inhibition at 75 g/ha [13]: 100%
- inhibition at 75 g/ha (Amaranthus retroflexus [14]): 90%
- inhibition at 75 g/ha [15]: 70%
- inhibition at 75 g/ha (Ammannia baccifera [16]): 100%
- inhibition at 75 g/ha (Radish [17]): 60%
- inhibition at 75 g/ha (Chenopodium album [18]): 70%
- inhibition at 75 g/ha (Brassica juncea [19]): 30%
- inhibition at 150 g/ha (Chenopodium album [20]): 90%

Structure (SMILES): CC1(C)COP(=O)(C(OC(=O)COc2ccc(Cl)cc2Cl)c2ccc(Cl)cc2)OC1 (stereo unspecified)
- inhibition at 37.5 g/ha (Setaria viridis [21]): 0%
- inhibition at 75 g/ha (Echinochloa crus-galli [22]): 0%
- inhibition (INH) (Oryza sativa): 10%
- inhibition at 37.5 g/ha (Brassica juncea [23]): 80%
- inhibition at 75 g/ha (Eclipta prostrata [24]): 0%
- inhibition at 75 g/ha (Setaria viridis [25]): 0%
- inhibition at 75 g/ha (Amaranthus retroflexus [26]): 50%
- inhibition at 37.5 g/ha (Echinochloa crus-galli [27]): 0%
- inhibition at 150 g/ha (Echinochloa crus-galli [28]): 0%
- inhibition (INH) (Zea mays): 0%
- inhibition at 150 g/ha (Brassica juncea [29]): 98%
- inhibition at 37.5 g/ha (Eclipta prostrata [30]): 0%
- inhibition at 75 g/ha (Brassica juncea [31]): 90%
- inhibition at 150 g/ha (Brassica napus): 40%
- inhibition at 150 g/ha (Abutilon theophrasti): 90%
- inhibition at 150 g/ha (Digitaria sanguinalis [32]): 0%
- inhibition at 150 g/ha (Setaria viridis [33]): 0%
- inhibition (INH) (Glycine max): 20%
- inhibition at 150 g/ha (Amaranthus retroflexus [34]): 80%
- inhibition at 75 g/ha (Digitaria sanguinalis [35]): 0%
- inhibition at 37.5 g/ha (Digitaria sanguinalis [36]): 0%
- inhibition at 37.5 g/ha (Amaranthus retroflexus [37]): 30%
- inhibition (INH) (Gossypium hirsutum): 20%
- inhibition (INH) (Triticum aestivum): 0%
- inhibition at 150 g/ha (Eclipta prostrata [38]): 70%

Structure (SMILES): Cc1cc(Cl)ccc1OCC(=O)OC(C)P1(=O)OCC(C)(C)CO1 (stereo unspecified)
- inhibition at 37.5 g/ha (Setaria viridis [21]): 0%
- inhibition at 150 g/ha (Ammannia baccifera [1]): 100%
- inhibition at 75 g/ha (Echinochloa crus-galli [22]): 0%
- inhibition (INH) (Oryza sativa): 10%
- inhibition at 37.5 g/ha (Brassica juncea [23]): 80%
- inhibition at 75 g/ha (Eclipta prostrata [24]): 85%
- inhibition at 75 g/ha (Setaria viridis [25]): 0%
- inhibition at 75 g/ha (Amaranthus retroflexus [26]): 100%
- inhibition at 150 g/ha (Amaranthus retroflexus [3]): 100%
- inhibition at 150 g/ha (Brassica juncea [4]): 100%
- inhibition at 37.5 g/ha (Echinochloa crus-galli [27]): 0%
- inhibition at 150 g/ha (Echinochloa crus-galli [28]): 30%
- inhibition (INH) (Zea mays): 0%
- inhibition at 150 g/ha (Brassica juncea [29]): 100%
- inhibition at 150 g/ha (Pontederia vaginalis [6]): 100%
- inhibition at 75 g/ha (Ipomoea nil [7]): 100%
- inhibition at 150 g/ha (Radish [8]): 80%
- inhibition at 37.5 g/ha (Eclipta prostrata [30]): 80%
- inhibition at 150 g/ha [10]: 80%
- inhibition at 150 g/ha (Ipomoea nil [11]): 100%
- inhibition at 75 g/ha (Pontederia vaginalis [12]): 100%
- inhibition at 75 g/ha (Amaranthus retroflexus [14]): 100%
- inhibition at 75 g/ha [15]: 70%
- inhibition at 75 g/ha (Brassica juncea [31]): 100%
- inhibition at 75 g/ha (Ammannia baccifera [16]): 100%
- inhibition at 150 g/ha (Brassica napus): 40%
- inhibition at 75 g/ha (Radish [17]): 80%
- inhibition at 150 g/ha (Abutilon theophrasti): 100%
- inhibition at 75 g/ha (Chenopodium album [18]): 70%
- inhibition at 150 g/ha (Digitaria sanguinalis [32]): 0%
- inhibition at 150 g/ha (Setaria viridis [33]): 0%
- inhibition at 75 g/ha (Brassica juncea [19]): 100%
- inhibition (INH) (Glycine max): 20%
- inhibition at 150 g/ha (Chenopodium album [20]): 75%
- inhibition at 150 g/ha (Amaranthus retroflexus [34]): 100%
- inhibition at 75 g/ha (Digitaria sanguinalis [35]): 0%
- inhibition at 37.5 g/ha (Digitaria sanguinalis [36]): 0%
- inhibition at 37.5 g/ha (Amaranthus retroflexus [37]): 80%
- inhibition (INH) (Gossypium hirsutum): 20%
- inhibition (INH) (Triticum aestivum): 0%
- inhibition at 150 g/ha (Eclipta prostrata [38]): 90%
